A short description of data set [1]: Binding affinity to HSP90-alpha L107G mutant (unknown origin) expressed in Escherichia coli BL21 by SPR assay. More on the design: species or system Homo sapiens. Put shortly:
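SPR on a Biacore T200 at 25 °C with running buffer PBST (PBS pH 7.4, 0.005% Tween-20). Protein at 20 μg/mL in 10 mM sodium acetate pH 5.0 was immobilized on a CM5 chip, which was equilibrated overnight in PBST. Inhibitor serially diluted from 10 μM was injected at 30 μL/min with 120 s contact and 120 s dissociation.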

The test system of data set [2] is CNE-2. Nature of the data set: Induction of apoptosis in human CNE-2 cells assessed as necrosis cells level at 500 nM incubated for 12 hrs by Annexin-V/FITC staining based FACS analysis (reference value: 1.45%). Format: cell-based. The settings on record: cne-2, 12 h, 0.5 µM. In general terms: A flow cytometer gives signals particle by particle.
Data set [3] relates to CNE2 (Homo sapiens). In words: Induction of apoptosis in human CNE2 cells at 70 nM incubated for 12 hrs in presence of HSP90-beta siRNA by Annexin-V/FITC staining based FACS analysis. The settings on record: cne2, 12 h, 0.07 µM.

From ChEMBL document CHEMBL4706684, “Discovering High Potent Hsp90 Inhibitors as Antinasopharyngeal Carcinoma Agents through Fragment Assembling Approach” (J Med Chem, 2021) come the findings set out here.

For the molecule `CC(C)(C)c1ccc(Cn2cc(-c3cc(O)c(O)c(O)c3)nn2)cc1`, binding in data set [1] was put at a Kd of 29.1 µM. Besides, the Activity in data set [2] is 0.96%; in data set [3] it was “Non-Toxic”.
